# Results: ChEMBL document CHEMBL3232958, “Antiproliferative and uncoupling effects of delocalized, lipophilic, cationic gallic acid derivatives on cancer cell lines. Validation in vivo in singenic mice” (J Med Chem, 2014)
# The source made the active and inactive calls. The calls are words filed in the database; no cut-off is given here.
# Key:
# [1] = Cytotoxicity against mouse TA3/Ha cells after 48 hrs by neutral red assay; type: functional, cell-based
# Outline: (§1)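 Neutral red uptake after 48 h exposure at 37 °C, 5% CO2. Seeding: 1 × 10^5 cells/mL for TA3, TA3-MTX-R and CCRF-CEM; 4 × 10^4 cells/mL for MM3MG. Dye at 100 μg/mL for 2 h, then ethanol/acetic acid extraction and absorbance at 540 nm. IC50 from variable-slope sigmoidal dose–response fit; at least three independent experiments in triplicate, mean ± SEM.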
# [2] = Cytotoxicity against mouse multidrug-resistant TA3-MTX-R cells after 48 hrs by neutral red assay; type: functional, cell-based; outline: as §1
# CCRF-CEM = test: Cytotoxicity against human CCRF-CEM cells after 48 hrs by neutral red assay; type: functional, cell-based; outline: as §1
# [3] = Cytotoxicity against mouse MM3MG cells after 48 hrs by neutral red assay; type: cell-based; outline: as §1
# TA3/Ha [4] = test: Induction of apoptosis in mouse TA3/Ha cells assessed as caspase 3 activation at 0.5 uM after 24 hrs by Western blot analysis; type: functional, cell-based
# Outline: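 Caspase 3 measured by Western blot. RIPA lysates, 50 μg protein run on 12% SDS–PAGE. Anti-caspase 3 (1:1000) and tubulin loading control (1:10000) overnight at 4 °C; HRP secondary for 2 h. ECL detection and densitometry.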
# TA3/Ha [5] = test: Induction of apoptosis in mouse TA3/Ha cells assessed as early stage apoptotic cells at 0.5 uM after 24 to 48 hrs using annexin V/propidium iodide staining by flow cytometry; type: functional, cell-based
# Outline: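 Annexin V-FITC/PI flow cytometry on 1 × 10^5 cells/mL treated for 24 and 48 h at 37 °C, 5% CO2. 5 min staining at room temperature; 5000 events recorded. Early apoptosis scored as annexin V+/PI−. Staurosporine 10 μM as positive control; at least three experiments, ANOVA with Bonferroni test.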
# TA3/Ha [6] = test: Cytotoxicity against mouse TA3/Ha cells up to 24 hrs by lactate dehydrogenase assay; type: functional, cell-based
# Outline: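 LDH release measured with a kit on 2 × 10^5 cells/mL incubated at 37 °C, 5% CO2, 90% humidity. Supernatant taken after centrifugation at 600g for 3 min, then 30 min with reaction mix at room temperature; absorbance read at 450 nm.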
# TA3/Ha [7] = test: Increase of oxygen consumption in mouse TA3/Ha cell mitochondria using glutamate and malate as substrate at 10^-4 M after 2 mins by polarographic analysis; type: functional
# Outline: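 Clark electrode polarography of isolated mitochondria (1.0 mg/mL) at 25 °C. Medium: sucrose/KCl, 3 mM phosphate, Hepes pH 7.0, 2 mM MgCl2. Substrates 2 mM glutamate + 2 mM malate; 0.5 mM ADP, oligomycin and KCN also used.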
# [8] = Uncoupling respiration effect in mouse TA3/Ha cells after 2 mins by polarographic analysis in presence of FCCP; type: functional
# Outline: (§2)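 Polarographic respiration of digitonin-permeabilized cells (0.013 μg/mg protein; 2.5 mg protein/mL) in PBS pH 7.4 with 10 mM succinate and 1 μg/mL oligomycin. Cations added in 3 μL DMSO. Atractyloside 5 nmol/mg protein was added before succinate. FCCP added at the end: 0.15 μM for TA3, 0.25 μM for TA3-MTX-R. Slope and K0.5 taken from log–log linear regression; at least three experiments.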
# [9] = Uncoupling respiration effect in mouse TA3-MTX-R cells after 2 mins by polarographic analysis in presence of FCCP; type: functional; outline: as §2
# TA3/Ha [10] = test: Reduction of ATP level in mouse TA3/Ha cells at 1 to 20 uM after 2 hrs by CellTiter-Glo luminescent assay; type: functional, cell-based
# Outline: (§3)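 CellTiter-Glo luminescence on 2 × 10^5 cells/mL incubated with cation for 2 h. Aliquot held 10 min at room temperature in the dark before reading; at least three experiments.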
# TA3/Ha [11] = test: Reduction of ATP level in mouse TA3/Ha cells after 2 hrs by CellTiter-Glo luminescent assay; type: functional, cell-based; outline: as §3
# [12] = Toxicity in mouse TA3/Ha cells assessed as cell membrane integrity after 24 hrs using propidium iodide by flow cytometry; type: cell-based; settings: 2 to 4 h, in the assay text read “after 2 to 4 hrs” for “after 24 hrs”
# Outline: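 Membrane integrity by PI uptake on flow cytometry. Cells were seeded, grown for 24 h at 37 °C, 5% CO2, then given fresh medium with cation for 2 and 4 h before PI was added. Mean ± SEM of at least three experiments.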
# TA3/Ha [13] = test: Decrease of mitochondrial transmembrane potential in mouse TA3/Ha cell mitochondria at 0.2 nmol after 5 mins by safranin and JC-1 staining; type: functional
# Outline: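 Mitochondria isolated from TA3/Ha tumour cells (washed, BSA-free), 1.0 mg/mL protein. Safranin 20 μM, read 5 min; then 2 mM glutamate + 2 mM malate, read 5 min; then cation added. ΔΨm followed as ΔA511−533nm spectrophotometrically.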
SMILES,IC50 [1] [µM],IC50 [2] [µM],IC50 (CCRF-CEM) [µM],IC50 [3] [µM],Activity (TA3/Ha [4]),Activity (TA3/Ha [5]),Activity (TA3/Ha [6]),Activity (TA3/Ha [7]),K0.5 [8] [×10⁻⁴ M],K0.5 [9] [×10⁻⁴ M],Activity (TA3/Ha [10]),Activity (TA3/Ha [11]),Activity [12],Activity (TA3/Ha [13])
c1ccc(P(c2ccccc2)c2ccccc2)cc1,190,> 200,184,> 200,–,–,–,–,–,–,–,–,–,–
O=C(OCCCCCCCC[P+](c1ccccc1)(c1ccccc1)c1ccccc1)c1cc(O)c(O)c(O)c1.[Br-],13.4,14.4,34.6,29.4,inactive,Active,Active,Active,2.25,1.91,Active,Dose-dependent effect,Non-toxic,–
O=C(OCCCCCCCCCCC[P+](c1ccccc1)(c1ccccc1)c1ccccc1)c1cc(O)c(O)c(O)c1.[Br-],6.4,3.7,19.8,14.3,inactive,Active,Active,–,–,–,Active,Dose-dependent effect,Non-toxic,–
N#CC(C#N)=NNc1cccc(Cl)c1,–,–,–,–,–,–,–,–,–,–,–,–,–,Active
O=C(O)c1cc(O)c(O)c(O)c1 [GALLIC ACID],163,160,> 200,> 200,–,–,–,–,–,–,–,–,–,–
